According to ChEMBL document CHEMBL1148923, “Novel cassane and cleistanthane diterpenes from Myrospermum frutescens: absolute stereochemistry of the cassane diterpene series” (J Nat Prod, 2004):

Assays:
Trypanosoma cruzi [1] = assay: Antitrypanosomal activity against extracellular Trypanosoma cruzi Tulahuen clone C4; assay type: functional, organism-based
Trypanosoma cruzi [2] = assay: Antitrypanosomal activity against intracellular Trypanosoma cruzi Tulahuen clone C4 assessed as cleavage of […]; assay type: functional, organism-based
How it was run: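 Transgenic T. cruzi (Tulahuen strain, clone C4) expressing β-galactosidase were exposed to added compound. Growth of the intracellular form was read as cleavage of chlorophenol red-β-D-galactoside (CPRG) at 570 nm.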

Vero = assay: Cytotoxicity against african green monkey Vero cells after 4 hrs by MTT assay; assay type: cell-based; conditions: Chlorocebus sabaeus
How it was run: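 Adherent Vero cells were treated with compound and incubated 4 h at 37°. Viability was read from MTT reduction in an ELISA reader at 570 nm.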

| SMILES | IC50 (Trypanosoma cruzi [1]) [µM] | IC50 (Trypanosoma cruzi [2]) [µM] | IC50 (Vero) [µM] |
| --- | --- | --- | --- |
| C=CC1=C(C)[C@@H]2CC[C@H]3[C@](C)(CO)CCC[C@]3(C)[C@H]2CC1 | 48 |  |  |
| C=CC1=C(C)[C@@H]2C[C@@H](OC(C)=O)[C@H]3[C@](C)(CO)CCC[C@]3(C)[C@H]2CC1 | 56.7 | 76.5 | 178 |
| C[C@]1(CO)CCC[C@]2(C)[C@H]3CC(=O)[C@@]4(C)[C@@H]([C@@H]3CC[C@@H]12)[C@@H]4CO |  |  | 433 |
| C=CC1=C(C)[C@@H]2CC(=O)[C@H]3[C@](C)(COC(C)=O)CCC[C@]3(C)[C@H]2CC1 | 17.7 | 79.1 | 238 |
| CC(=O)OC[C@]1(C)CCC[C@]2(C)[C@H]3CCC(C=O)=C(C)[C@@H]3CC(=O)[C@@H]12 | 40.4 | 61.4 | 416 |
| C=CC1=C(C)[C@@H]2C[C@@H](O)[C@H]3[C@](C)(CO)CCC[C@]3(C)[C@H]2CC1 |  | 16 |  |
| C=CC1=C(C)[C@@H]2C[C@@H](O)[C@H]3[C@](C)(COC(C)=O)CCC[C@]3(C)[C@H]2CC1 | 11 |  |  |
| C=C[C@@]1(O)CC[C@H]2[C@@H](C[C@@H](O)[C@H]3[C@](C)(COC(C)=O)CCC[C@]23C)C1=C | 16 |  |  |
| CO[C@@]12C[C@H]3[C@@H]([C@@H](O)[C@@H](OC(C)=O)[C@H]4[C@](C)(COC(C)=O)CCC[C@]34C)[C@@H](C)C1=CC(=O)O2 [CHAGRESLACTONE] | 75 |  | 225 |
| C=CC1=C(CO)[C@@H]2C[C@@H](O)[C@H]3[C@](C)(COC(C)=O)CCC[C@]3(C)[C@H]2CC1 [CHAGRESNOL] | 38.8 | 76 | 156 |
| CC(=O)OC[C@H]1[C@@H]2[C@@H]3CC[C@H]4[C@@](C)(CO)CCC[C@]4(C)[C@H]3CC(=O)[C@@]21C [CHAGRESNONE] | 56.9 | 95.5 | 448 |
